What was measured:
[1] = target: T1, MtuLigA (Mycobacterium tuberculosis, UniProt P9WNV1); experiment: Mode of inhibition, Michaelis-Menten / Lineweaver-Burk kinetics; format: biochemical, M.tuberculosis; details: read-out: Km for NAD^+; absence of the inhibitor, 10% Me2SO
How it was run: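 Full-length recombinant MtuLigA (2 ng), 50 mM Tris–HCl pH 8.0, 5 mM DTT, 10 mM MgCl2, 10% Me2SO, 5′-32P-labelled nicked 40 bp duplex at 0.85 µM (saturating), NAD+ 0–50 µM, compound 0–250 or 0–450 µM; 1 h, 25°C. Ligation rate from gel scanning; Michaelis–Menten fit. Ki from apparent Km versus compound concentration. Mode from Lineweaver–Burk linear regression.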

[2] = target: T1, MtuLigA; format: biochemical, M.tuberculosis; details: read-out: IC50 MtuLigA; 50 µM NAD+, 10% Me2SO, 1 h at 25°C
[3] = target: T2, T4 DNA ligase (Enterobacteria phage T4, UniProt P00970); experiment: In vitro ligase inhibition assay, 32P-labeled nicked 40 bp DNA substrate; format: biochemical, bacteriophage T4; details: read-out: IC50 T4Lig; 66 µM ATP, 10% Me2SO
T2 sequence (P00970 1-487): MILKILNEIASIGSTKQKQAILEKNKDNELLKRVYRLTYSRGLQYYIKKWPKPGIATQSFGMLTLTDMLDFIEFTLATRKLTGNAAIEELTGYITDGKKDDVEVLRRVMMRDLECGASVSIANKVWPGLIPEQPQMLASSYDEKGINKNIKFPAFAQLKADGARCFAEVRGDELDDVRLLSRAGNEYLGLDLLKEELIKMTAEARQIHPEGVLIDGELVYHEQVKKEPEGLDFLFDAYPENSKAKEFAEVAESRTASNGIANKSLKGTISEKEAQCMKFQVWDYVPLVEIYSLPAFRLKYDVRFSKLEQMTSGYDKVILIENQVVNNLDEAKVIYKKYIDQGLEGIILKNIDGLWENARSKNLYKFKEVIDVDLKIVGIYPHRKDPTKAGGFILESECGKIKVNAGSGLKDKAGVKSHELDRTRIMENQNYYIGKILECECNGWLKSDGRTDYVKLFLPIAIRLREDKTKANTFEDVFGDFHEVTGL

NC(=O)c1ccc[n+]([C@@H]2O[C@H](COP(=O)([O-])OP(=O)(O)OC[C@H]3O[C@@H](n4cnc5c(N)ncnc54)[C@H](O)[C@@H]3O)[C@@H](O)[C@H]2O)c1 [NAD]
Km [1]: 1.56 µM

Chloroquine [Compound 6]
IC50 [2]: 5 ± 0.3 µM | IC50 [3]: 3 ± 0.2 µM

Doxorubicin [Compound 7]
IC50 [3]: 1600 ± 15 µM
